Reference: ChEMBL document CHEMBL1629494, “New amino acid esters of salicylanilides active against MDR-TB and other microbes” (Eur J Med Chem, 2010)
Converted amounts (≈) assume the structure as drawn.

Columns and labels:
Type in all cases: functional
Mycobacterium avium [1] = test: Antimycobacterial activity against multidrug-resistant Mycobacterium avium 330/88 after 14 days by micromethod; settings: 330/88, 336 h
How it was run: (§1)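 Micromethod in Sula semisynthetic medium, with compounds added as DMSO solutions at 1000, 500, 250, 125, 62, 32, 16, 8, 4, 2, 1, 0.5, 0.25. Inoculum dilutions: H37Rv 10^-3; M. avium 330/88 10^-5; M. kansasii 235/80 10^-4; M. kansasii 6509/96 10^-5. Incubated at 37 °C, read at 14 and 21 days, and at 7 days for M. kansasii. MIC was the lowest concentration inhibiting growth.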

Mycobacterium kansasii [2] = test: Antimycobacterial activity against Mycobacterium kansasii 235/80 after 14 days by micromethod; settings: 235/80, 336 h; how it was run: as §1
Mycobacterium avium [3] = test: Antimycobacterial activity against multidrug-resistant Mycobacterium avium 330/88 after 21 days by micromethod; settings: 330/88, 504 h; how it was run: as §1
Mycobacterium kansasii [4] = test: Antimycobacterial activity against Mycobacterium kansasii 6509/96 after 21 days by micromethod; settings: 6509/96, 504 h; how it was run: as §1
[5] = test system: Mycobacterium tuberculosis; test: Antimycobacterial activity against Mycobacterium tuberculosis H37Rv 331/88 after 14 days by micromethod; settings: H37Rv 331/88, 336 h; how it was run: as §1
Mycobacterium kansasii [6] = test: Antimycobacterial activity against Mycobacterium kansasii
[7] = test system: Mycobacterium tuberculosis; test: Antimycobacterial activity against Mycobacterium tuberculosis H37Rv 331/88 after 21 days by micromethod; settings: H37Rv 331/88, 504 h; how it was run: as §1
[8] = test system: Mycobacterium tuberculosis; test: Antimycobacterial activity against drug-sensitive Mycobacterium tuberculosis
Mycobacterium kansasii [9] = test: Antimycobacterial activity against Mycobacterium kansasii 235/80 after 7 days by micromethod; settings: 235/80, 168 h; how it was run: as §1
Mycobacterium avium [10] = test: Antimycobacterial activity against Mycobacterium avium
Mycobacterium kansasii [11] = test: Antimycobacterial activity against Mycobacterium kansasii 6509/96 after 14 days by micromethod; settings: 6509/96, 336 h; how it was run: as §1
Mycobacterium kansasii [12] = test: Antimycobacterial activity against Mycobacterium kansasii 6509/96 after 7 days by micromethod; settings: 6509/96, 168 h; how it was run: as §1
Mycobacterium kansasii [13] = test: Antimycobacterial activity against Mycobacterium kansasii 235/80 after 21 days by micromethod; settings: 235/80, 504 h; how it was run: as §1
Candida tropicalis [14] = test: Antifungal activity against Candida tropicalis 156 after 48 hrs by broth microdilution method; settings: Candida tropicalis, 156, 48 h
Enterococcus sp. [15] = test: Antibacterial activity against Enterococcus sp. J14365/08 after 48 hrs by broth microdilution method; settings: J14365/08, 48 h
How it was run: (§2)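 Broth microdilution following […], with twofold compound dilutions in Mueller-Hinton bouillon. Incubated 24 and 48 h at 35 °C in the dark in a humid atmosphere. MIC (IC80) was taken as ≥80% growth reduction versus control, read visually and photometrically.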

Aspergillus fumigatus [16] = test: Antifungal activity against Aspergillus fumigatus 231 after 24 hrs by broth microdilution method; settings: Aspergillus fumigatus, 231, 24 h
Nakaseomyces glabratus [17] = test: Antifungal activity against Candida glabrata 20/I after 48 hrs by broth microdilution method
Staphylococcus aureus [18] = test: Antibacterial activity against Staphylococcus aureus CCM 4516/08 after 24 hrs by broth microdilution method; settings: CCM 4516/08, 24 h; how it was run: as §2
Lichtheimia corymbifera [19] = test: Antifungal activity against Absidia corymbifera 272 after 48 hrs by broth microdilution method; settings: Lichtheimia corymbifera, 272, 48 h
Escherichia coli [20] = test: Antibacterial activity against Escherichia coli CCM 4517 after 24 hrs by broth microdilution method; settings: CCM 4517, 24 h; how it was run: as §2
Aspergillus fumigatus [21] = test: Antifungal activity against Aspergillus fumigatus 231 after 48 hrs by broth microdilution method; settings: Aspergillus fumigatus, 231, 48 h
Candida albicans [22] = test: Antifungal activity against Candida albicans ATCC 44859 after 48 hrs by broth microdilution method; settings: ATCC 44859, 48 h
Staphylococcus aureus [23] = test: Antibacterial activity against Staphylococcus aureus CCM 4516/08 after 48 hrs by broth microdilution method; settings: CCM 4516/08, 48 h; how it was run: as §2
Klebsiella pneumoniae [24] = test: Antibacterial activity against Klebsiella pneumoniae D11750/08 after 24 hrs by broth microdilution method; settings: D11750/08, 24 h; how it was run: as §2
Trichosporon beigelii [25] = test: Antifungal activity against Trichosporon beigelii 1188 after 48 hrs by broth microdilution method; settings: Trichosporon beigelii, 1188, 48 h
Lichtheimia corymbifera [26] = test: Antifungal activity against Absidia corymbifera 272 after 24 hrs by broth microdilution method; settings: Lichtheimia corymbifera, 272, 24 h
Nakaseomyces glabratus [27] = test: Antifungal activity against Candida glabrata 20/I after 24 hrs by broth microdilution method
Trichosporon beigelii [28] = test: Antifungal activity against Trichosporon beigelii 1188 after 24 hrs by broth microdilution method; settings: Trichosporon beigelii, 1188, 24 h
Candida tropicalis [29] = test: Antifungal activity against Candida tropicalis 156 after 24 hrs by broth microdilution method; settings: Candida tropicalis, 156, 24 h
Staphylococcus aureus [30] = test: Antibacterial activity against methicillin-resistant Staphylococcus aureus H5996/08 after 48 hrs by broth microdilution method; settings: H5996/08, 48 h; how it was run: as §2
Candida albicans [31] = test: Antifungal activity against Candida albicans ATCC 44859 after 24 hrs by broth microdilution method; settings: ATCC 44859, 24 h
[32] = test system: Staphylococcus epidermidis; test: Antibacterial activity against Staphylococcus epidermidis H6966/08 after 24 hrs by broth microdilution method; settings: H6966/08, 24 h; how it was run: as §2
Enterococcus sp. [33] = test: Antibacterial activity against Enterococcus sp. J14365/08 after 24 hrs by broth microdilution method; settings: J14365/08, 24 h; how it was run: as §2
[34] = test system: Staphylococcus epidermidis; test: Antibacterial activity against Staphylococcus epidermidis H6966/08 after 48 hrs by broth microdilution method; settings: H6966/08, 48 h; how it was run: as §2
Pichia kudriavzevii [35] = test: Antifungal activity against Candida krusei E28 after 48 hrs by broth microdilution method; settings: E28, 48 h
Pichia kudriavzevii [36] = test: Antifungal activity against Candida krusei E28 after 24 hrs by broth microdilution method; settings: E28, 24 h
Escherichia coli [37] = test: Antibacterial activity against Escherichia coli CCM 4517 after 48 hrs by broth microdilution method; settings: CCM 4517, 48 h; how it was run: as §2
[38] = test system: Trichophyton mentagrophytes; test: Antifungal activity against Trichophyton mentagrophytes after 48 hrs by broth microdilution method
[39] = test system: Trichophyton mentagrophytes; test: Antifungal activity against Trichophyton mentagrophytes after 24 hrs by broth microdilution method
Staphylococcus aureus [40] = test: Antibacterial activity against methicillin-resistant Staphylococcus aureus H5996/08 after 24 hrs by broth microdilution method; settings: H5996/08, 24 h; how it was run: as §2
Klebsiella pneumoniae [41] = test: Antibacterial activity against Klebsiella pneumoniae D11750/08 after 48 hrs by broth microdilution method; settings: D11750/08, 48 h; how it was run: as §2

In the case of `CC(=O)N[C@@H](Cc1ccccc1)C(=O)Oc1ccc(Cl)cc1C(=O)Nc1cccc(Cl)c1`, the MIC (Mycobacterium avium [1]) is reported as 8 µM (≈ 3.77 µg/mL), the MIC (Mycobacterium kansasii [2]) is reported as 8 µM (≈ 3.77 µg/mL) and the MIC (Mycobacterium avium [3]) is reported as 32 µM (≈ 15.1 µg/mL). The MIC (Mycobacterium kansasii [4]) was 8 µM (≈ 3.77 µg/mL), the MIC [5] was 2 µM (≈ 0.943 µg/mL) and the MIC (Mycobacterium kansasii [6]) was 1 µM (≈ 0.471 µg/mL). For the same compound, the MIC [7] was 4 µM (≈ 1.89 µg/mL), the MIC [8] was 1 µM (≈ 0.471 µg/mL) and the MIC (Mycobacterium kansasii [9]) was 8 µM (≈ 3.77 µg/mL). For the same compound, the MIC (Mycobacterium avium [10]) was 1 µM (≈ 0.471 µg/mL), the MIC (Mycobacterium kansasii [11]) was 8 µM (≈ 3.77 µg/mL) and the MIC (Mycobacterium kansasii [12]) was 2 µM (≈ 0.943 µg/mL). The MIC (Mycobacterium kansasii [13]) was 8 µM (≈ 3.77 µg/mL).

For `CC(=O)N[C@@H](Cc1ccccc1)C(=O)Oc1cc(Cl)ccc1C(=O)Nc1cccc(Cl)c1`, the MIC (Candida tropicalis [14]) was > 125 µM, the MIC (Enterococcus sp. [15]) was > 125 µM and the MIC (Aspergillus fumigatus [16]) was > 125 µM. The MIC (Nakaseomyces glabratus [17]) was > 125 µM, the MIC (Staphylococcus aureus [18]) was 31.2 µM (≈ 14.7 µg/mL) and the MIC (Mycobacterium avium [1]) was 4 µM (≈ 1.89 µg/mL). For the same compound, the MIC (Lichtheimia corymbifera [19]) was > 125 µM, the MIC (Escherichia coli [20]) was > 125 µM and the MIC (Aspergillus fumigatus [21]) was > 125 µM. For the same compound, the MIC (Candida albicans [22]) was > 125 µM, the MIC (Mycobacterium kansasii [2]) was 4 µM (≈ 1.89 µg/mL) and the MIC (Staphylococcus aureus [23]) was 125 µM (≈ 58.9 µg/mL). For the same compound, the MIC (Mycobacterium avium [3]) was 8 µM (≈ 3.77 µg/mL), the MIC (Klebsiella pneumoniae [24]) was > 125 µM and the MIC (Mycobacterium kansasii [4]) was 8 µM (≈ 3.77 µg/mL). For the same compound, the MIC [5] was 2 µM (≈ 0.943 µg/mL), the MIC (Trichosporon beigelii [25]) was > 125 µM and the MIC (Mycobacterium kansasii [6]) was 1 µM (≈ 0.471 µg/mL). The MIC (Lichtheimia corymbifera [26]) was 62.5 µM (≈ 29.5 µg/mL), the MIC [7] was 4 µM (≈ 1.89 µg/mL) and the MIC [8] was 1 µM (≈ 0.471 µg/mL). For the same compound, the MIC (Nakaseomyces glabratus [27]) was > 125 µM, the MIC (Trichosporon beigelii [28]) was 125 µM (≈ 58.9 µg/mL) and the MIC (Candida tropicalis [29]) was > 125 µM. The MIC (Staphylococcus aureus [30]) was 125 µM (≈ 58.9 µg/mL), the MIC (Candida albicans [31]) was > 125 µM and the MIC [32] was 62.5 µM (≈ 29.5 µg/mL). The MIC (Enterococcus sp. [33]) was 125 µM (≈ 58.9 µg/mL), the MIC [34] was 125 µM (≈ 58.9 µg/mL) and the MIC (Mycobacterium kansasii [9]) was 4 µM (≈ 1.89 µg/mL). The MIC (Pichia kudriavzevii [35]) was > 125 µM, the MIC (Mycobacterium avium [10]) was 1 µM (≈ 0.471 µg/mL) and the MIC (Pichia kudriavzevii [36]) was > 125 µM. The MIC (Escherichia coli [37]) was > 125 µM, the MIC [38] was > 125 µM and the MIC (Mycobacterium kansasii [11]) was 4 µM (≈ 1.89 µg/mL). The MIC (Mycobacterium kansasii [12]) was 2 µM (≈ 0.943 µg/mL), the MIC [39] was 62.5 µM (≈ 29.5 µg/mL) and the MIC (Staphylococcus aureus [40]) was 125 µM (≈ 58.9 µg/mL). The MIC (Mycobacterium kansasii [13]) was 8 µM (≈ 3.77 µg/mL) and the MIC (Klebsiella pneumoniae [41]) was > 125 µM.
